# Screening data: PubChem BioAssay, several laboratories
# Neddyl block = blocks human cullin neddylation. P61081+Q13564. 360,000 tested, 0.58% active. inhibition, % at 25 µM. AID 651699. TR-FRET cullin neddylation, biochemical; in the data active means inhibition above about 36%
# HKDC1 inhibitor = inhibitors of human hexokinase HKDC1; inhibition, % at 20 µM; Q2TB90; AID 493160; recombinant HKDC1, G6PDH/diaphorase resazurin coupled fluorescence; 340,000 tested, 0.16% active;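 active means inhibition above about 35% when tested at 20 µM, limit read from the data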;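 further: plate controls were DMSO wells with enzyme for no effect and DMSO wells lacking enzyme for full effect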
#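 Assay system: in-house recombinant HK5 (HKDC1) enzyme. Input: HKDC1 at 5 µg/mL. Medium: Tris pH 8.0 buffer with MgCl2, Tween-20, BSA, BME. Dosing: single 20 µM dose. Schedule: 90 min reaction incubation at room temperature, dark. Signal: resazurin-to-resorufin fluorescence via G6PDH and diaphorase coupling, 525/613 nm. Controls: DMSO-enzyme wells negative, buffer-substituted wells positive.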
# PfGluPho inh = PfG6PD (Plasmodium falciparum) enzyme inhibition | PfGluPho enzyme, NADPH resazurin-diaphorase fluorescence | inhibition, % at 20 µM | 350,000 tested, 0.78% active;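 active means inhibition reaching at least a set limit at 20 µM in the primary screen, cut at about 59% in these data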;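 further: 0% = DMSO wells with substrate and 100% = DMSO wells lacking glucose-6-phosphate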
# PfM18AAP inh = PfM18AAP enzyme inhibition; 290,000 tested, 1.2% active; inhibition, % at 7.35 µM; recombinant PfM18AAP, H-Glu-NHMec fluorogenic cleavage;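 active means inhibition above the campaign mean inhibition over all tested compounds plus 3 SD, cut at about 28% in these data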;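 further: 0% = plate median of test compound wells and 100% = 2 mM ZnCl2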
# Neddyl inh conf = cullin neddylation inhibition, confirmation | TR-FRET cullin neddylation biochemical assay | shares compounds with Neddyl block | AID 652217 | calls only at 25 µM | 1,800 tested, 13% active; in the data active means inhibition above about 40%;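 further: neddylation substrate is the cullin 1 ring ligase complex with SKP2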
# Active calls of the source: *; i = inactive; . = no result given; + = active, no number. Most compounds without a hit are left out; they make up all but 2.2% or so of the library.
SMILES,Neddyl block,HKDC1 inhibitor,PfGluPho inh,PfM18AAP inh,Neddyl inh conf
CCCCC[C@@H](/C=C/C1C(=O)C=C[C@H]1C/C=C\CCCC(=O)OC)OC(C)=O (stereo not given in full),3,25,24,.,.
O=C(c1cc2nc(-c3ccccc3)cc(C(F)(F)F)n2n1)N1CCCC1,41*,-4,3,.,i
COC(=O)c1ccc2[nH]c3c(c2c1)CC(C)CC3 (stereo not given),40*,0,38,-17,+
CCOC(=O)/C=c1\s/c(=C\c2ccc(C(=O)OC)cc2)c(=O)n1CC(=O)Nc1ccccc1,40*,-3,-6,3,i
CCCc1c(O)c2ccccc2[nH]c1=O,38*,-5,-17,-2,i
COc1ccc(CNC(=O)c2cc(C3CC3)nc3c2cnn3C(C)C)cc1OC,13,2,9,.,.
CCOC(=O)c1cc(NCc2cccs2)ccc1N1CCOCC1,46*,3,14,6,i
O=C(NNC1=Nc2ccccc2SC1)c1ccccc1F,17,11,-11,-3,.
CC(=O)c1cccc(N(C(=O)Cn2nnc3ccccc32)C(C(=O)NC2CCCCC2)c2cn(C)nc2C)c1 (stereo not given),6,-11,9,-3,.
COc1ccc(-c2cc(C(=O)N3CCN(c4ccccc4O)CC3)c3ccccc3n2)cc1OC,54*,9,29,31*,+
Oc1ccc(-n2cccc2/C=N/n2cnnc2)cc1,-7,-2,-8,1,.
CCOC(=O)N1CCN(C(=O)c2cc3c(=O)n4ccccc4nc3s2)CC1,.,-9,22,0,.
COc1ccc(N2C(=O)CSC2c2ccc(F)cc2)cc1 (stereo not given),2,4,-7,4,.
O=C1N=C(N2C=CC(=C3C=CNC=C3)C=C2)/C(=C/N=NC(=O)c2ccccc2O)S1,-147,-4,4,29*,.
O=C(CN1CCN(S(=O)(=O)N2CCCCC2)CC1)Nc1ccc(Br)cc1,5,-2,-3,-1,.
CCn1c(=O)c(-c2cc(=O)[nH][nH]2)c(O)c2ccccc21,10,-14,-1,31*,.
CCN(CC)C1=N/C(=C\c2ccc(OC)cc2)C(=O)N1c1ccccc1,48*,-7,11,1,i
O=C(NCCc1ccccc1)c1ccc(Cl)c(S(=O)(=O)N2CCOCC2)c1,0,-3,-10,-7,.
O=C(O)/C=C/c1ccc(O)c(O)c1,-2,-5,22,82*,.
CCOc1cccc(/C=C2\NC(=S)N(c3ccccc3)C2=O)c1O,-43,1,12,6,.
COc1cc(OC)cc(C(=O)NNc2nc3cc4c(cc3s2)OCO4)c1,-2,-17,41,31*,.
CCOC(=O)/C(=C\c1ccccc1)C(=O)c1cc(C(C)=O)c(Nc2ccccc2)s1,-16,20,-1,-8,.
Nc1nonc1-n1nnc(C(=O)N/N=C/c2ccc(OCc3ccccc3)cc2)c1CN1CCCCC1,5,-1,22,-9,.
CN1CCN(CC(=O)Nc2cc(N(C)C)nc3ccccc23)CC1,40*,-1,8,0,i
COc1ccc(CCN2CC(C(=O)Nc3ccccc3F)CC2=O)cc1OC (stereo not given),9,-2,1,.,.
SMILES,Neddyl block,HKDC1 inhibitor,PfGluPho inh,PfM18AAP inh,Neddyl inh conf
COCCNc1c2c(c(C#N)c3nc4ccccc4n13)CCCC2,53*,2,13,5,+
O=C(O)CCCNc1cc(N2CCN(C(=O)c3ccco3)CC2)c2noc3c2c1C(=O)c1ccccc1-3,-12,22,35,26,.
Cc1ccn2c(=O)c(C(=O)NCCCN3CCCCC3C)c(O)nc2c1 (stereo not given),45*,-3,-9,3,i
COc1ccc(Cl)cc1NC(=O)c1nnn(CC(=O)Nc2ccc(C)c(C)c2)c1N,44*,-5,-1,2,i
N#C/C(=C\c1cn(CCOc2ccccc2F)c2ccccc12)C(=O)NCc1cccs1,33,6,2,-2,.
O=[N+]([O-])c1cc(Cl)c(O)c2ncccc12,-59,9,38,2,.
C[C@@H]1CN([C@@H](C)CO)C(=O)CCCn2nncc2CO[C@@H]1CN(C)S(=O)(=O)c1ccc(F)cc1,0,.,15,.,.
O=C1c2c([N+](=O)[O-])cc([N+](=O)[O-])cc2S(=O)N1Cc1ccccc1 (stereo not given),-51,4,62*,52*,.
Cc1c(C)c2ccc(OCC(=O)NCCN3CCOCC3)c(C)c2oc1=O,47*,9,-5,-10,.
C/C(=N/NC(=O)CN1CCN(Cc2ccccc2Cl)CC1)c1cccs1,-4,-1,0,6,.
COC(=O)c1c(NC(=O)c2ccoc2C)sc2c1CCC2,14,3,10,-3,.
Cc1ccc(C(=O)c2coc3ccc(O)cc23)cc1,-6,1,17,4,.
COc1ccc(C)cc1S(=O)(=O)N1CCCC(C(=O)NC2CC2)C1 (stereo not given),2,-4,2,4,.
COCc1c(C(=O)N/N=C(/C)c2cccs2)nnn1-c1nonc1N,44*,-6,-13,0,i
N#Cc1cccnc1N1CCN(C(=O)c2ccco2)CC1,49*,-3,10,2,i
CN1C[C@@H]2[C@@H]3C(=O)N(Cc4ccccc4)C(=O)[C@@H]3[C@](C)(C1=O)N2C(=O)c1ccc(Br)cc1,-1,-1,5,.,.
COc1ccc(-c2cc(-c3ccco3)[nH]c(=O)c2C#N)cc1,54*,3,-17,3,i
CC1CCCC(C)N1S(=O)(=O)c1ccc(Cl)cc1 (stereo not given),11,4,-18,-4,.
Nc1nnc(-c2cc3ccccc3oc2=O)s1,47*,-9,12,2,+
Cc1nn(-c2ccccc2)c2nc3c(cc12)C(=O)CCC3,44*,-1,-1,-2,i
O=C(NCc1ccco1)c1cnn2c(C(F)(F)F)cc(-c3ccccc3)nc12,42*,6,9,3,i
O=C(O)/C=C/C(=O)Nc1ccc2nccnc2c1,41*,-4,9,2,i
CC(C)(C)C1=CC(=O)C(=O)C(C(C)(C)C)=C1,3,14,111*,-9,.
Cc1ccc2c(c1)COc1c3ccc(C(=O)NCCO)cc3nn1-2,53*,-3,10,.,+
C[C@@H](CN1C(=O)C(=O)NC[C@@H]1C)NC(=O)CC12CC3CC(CC(C3)C1)C2,-29,-8,4,-2,.
SMILES,Neddyl block,HKDC1 inhibitor,PfGluPho inh,PfM18AAP inh,Neddyl inh conf
CCN(CC)c1ccc(C(=O)NNC(=O)CCl)cc1,9,-3,2,5,.
CCCc1c(C(=O)N/N=C/c2ccc3c(c2)OCO3)nnn1-c1nonc1N,42*,.,10,.,i
CC1(C)Cc2c(sc3ncnc(NN)c23)CO1,9,-7,0,30*,.
O=C(N/N=C/c1cccnc1)c1ccc(O)cc1,-14,-2,2,0,.
Cc1ccc2cc3cc(C(=O)NCCCN4CCc5ccccc5C4)oc3nc2c1,57*,6,12,1,+
CCN(C[C@H]1N[C@@](Cc2ccccc2)(C(=O)OC)[C@H]2C(=O)N(C)C(=O)[C@@H]12)S(=O)(=O)c1ccc(C(C)(C)C)cc1,5,1,30,.,.
CC(NC(=O)Oc1cccc2ccccc12)c1ccccc1 (stereo not given),15,-1,5,.,.
CC1C(=O)N(Cc2cn(Cc3ccco3)nn2)CCS(=O)(=O)N1Cc1ccc(-c2ccc(Cl)c(Cl)c2)cc1 (stereo not given),-15,.,48,.,.
